Results as given in ChEMBL document CHEMBL4689842, “EUbOPEN Chemogenomics Library wave 1” (2021).

Tested on: Fibroblast
Assay: Multiplex assay against human fibroblast
Assay type: toxicity, cell-based
In short: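 Hoechst33342, BioTracker Green Microtubule Cytoskeleton Dye, MitoTracker Red and Annexin V Alexa Fluor 680 were added to live cells at seeding, and imaging on a CQ1 microscope at 37°C and 5% CO2 followed compound addition. Gating by CellPathfinder machine learning separated cells into Hoechst high-intensity objects or normal cells, then normal cells into healthy, pyknosed or fragmented nuclei, then pyknosed cells into mitotic or apoptotic. Per cents of healthy-nucleus cells are reported for the tubulin, mitochondrial-mass and membrane-permeability phenotypes.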

[1] = 12 h, 1 µM, compound concentration 1 uM, replicate 1
[2] = 12 h, 1 µM, compound concentration 1 uM, replicate 2
[3] = 12 h, 10 µM, compound concentration 10 uM, replicate 1
[4] = 12 h, 10 µM, compound concentration 10 uM, replicate 2
[5] = 24 h, 1 µM, compound concentration 1 uM, replicate 1
[6] = 24 h, 1 µM, compound concentration 1 uM, replicate 2
[7] = 24 h, 10 µM, compound concentration 10 uM, replicate 1
[8] = 24 h, 10 µM, compound concentration 10 uM, replicate 2
[9] = 48 h, 1 µM, compound concentration 1 uM, replicate 1
[10] = 48 h, 1 µM, compound concentration 1 uM, replicate 2
[11] = 48 h, 10 µM, compound concentration 10 uM, replicate 1
[12] = 48 h, 10 µM, compound concentration 10 uM, replicate 2

## CC(Cc1ccc(O)c(O)c1)C(C)Cc1ccc(O)c(O)c1 (stereo not drawn) [NORDIHYDROGUAIARETIC ACID]
[1]
  Population Apoptotic (%): 66%
  Population Fragmented Nuclei (%): 19%
  Population Healthy Nuclei (%): 50%
  Population Hoechst High Intensity Objects (%): 5%
  Population Membrane Permeable-Phenotype (%): 19%
  Population Mitochondria Different-Phenotype (%): 4%
  Population Mitotic Cells (%): 33%
  Population Normal (%): 94%
  Population Pyknosed Nuclei (%): 29%
  Population Tubulin-Different-Phenotype (%): 19%
  Total Cell Count: 170
[2]
  Population Apoptotic (%): 0%
  Population Fragmented Nuclei (%): 3%
  Population Healthy Nuclei (%): 93%
  Population Hoechst High Intensity Objects (%): 15%
  Population Membrane Permeable-Phenotype (%): 0%
  Population Mitochondria Different-Phenotype (%): 1%
  Population Mitotic Cells (%): 100%
  Population Normal (%): 84%
  Population Pyknosed Nuclei (%): 3%
  Population Tubulin-Different-Phenotype (%): 25%
[3]
  Population Apoptotic (%): 87%
  Population Fragmented Nuclei (%): 19%
  Population Healthy Nuclei (%): 46%
  Population Hoechst High Intensity Objects (%): 14%
  Population Membrane Permeable-Phenotype (%): 18%
  Population Mitochondria Different-Phenotype (%): 6%
  Population Mitotic Cells (%): 12%
  Population Normal (%): 85%
  Population Pyknosed Nuclei (%): 33%
  Population Tubulin-Different-Phenotype (%): 13%
[4]
  Population Apoptotic (%): 0%
  Population Fragmented Nuclei (%): 2%
  Population Healthy Nuclei (%): 91%
  Population Hoechst High Intensity Objects (%): 6%
  Population Membrane Permeable-Phenotype (%): 2%
  Population Mitochondria Different-Phenotype (%): 10%
  Population Mitotic Cells (%): 100%
  Population Normal (%): 93%
  Population Pyknosed Nuclei (%): 5%
  Population Tubulin-Different-Phenotype (%): 38%
  Total Cell Count: 70
[5]
  Population Apoptotic (%): 50%
  Population Fragmented Nuclei (%): 20%
  Population Healthy Nuclei (%): 63%
  Population Hoechst High Intensity Objects (%): 6%
  Population Membrane Permeable-Phenotype (%): 22%
  Population Mitochondria Different-Phenotype (%): 3%
  Population Mitotic Cells (%): 50%
  Population Normal (%): 93%
  Population Pyknosed Nuclei (%): 16%
  Population Tubulin-Different-Phenotype (%): 25%
  Total Cell Count: 165
[6]
  Population Apoptotic (%): 0%
  Population Fragmented Nuclei (%): 2%
  Population Healthy Nuclei (%): 94%
  Population Hoechst High Intensity Objects (%): 7%
  Population Membrane Permeable-Phenotype (%): 0%
  Population Mitochondria Different-Phenotype (%): 8%
  Population Mitotic Cells (%): 100%
  Population Normal (%): 92%
  Population Pyknosed Nuclei (%): 2%
  Population Tubulin-Different-Phenotype (%): 23%
[7]
  Population Apoptotic (%): 87%
  Population Fragmented Nuclei (%): 18%
  Population Healthy Nuclei (%): 62%
  Population Hoechst High Intensity Objects (%): 17%
  Population Membrane Permeable-Phenotype (%): 7%
  Population Mitochondria Different-Phenotype (%): 5%
  Population Mitotic Cells (%): 12%
  Population Normal (%): 82%
  Population Pyknosed Nuclei (%): 19%
  Population Tubulin-Different-Phenotype (%): 7%
[8]
  Population Apoptotic (%): 16%
  Population Fragmented Nuclei (%): 2%
  Population Healthy Nuclei (%): 90%
  Population Hoechst High Intensity Objects (%): 5%
  Population Membrane Permeable-Phenotype (%): 1%
  Population Mitochondria Different-Phenotype (%): 9%
  Population Mitotic Cells (%): 83%
  Population Normal (%): 94%
  Population Pyknosed Nuclei (%): 7%
  Population Tubulin-Different-Phenotype (%): 61%
[9]
  Population Apoptotic (%): 60%
  Population Fragmented Nuclei (%): 20%
  Population Healthy Nuclei (%): 75%
  Population Hoechst High Intensity Objects (%): 8%
  Population Membrane Permeable-Phenotype (%): 25%
  Population Mitochondria Different-Phenotype (%): 0%
  Population Mitotic Cells (%): 40%
  Population Normal (%): 91%
  Population Pyknosed Nuclei (%): 3%
  Population Tubulin-Different-Phenotype (%): 16%
  Total Cell Count: 162
[10]
  Population Apoptotic (%): 66%
  Population Fragmented Nuclei (%): 25%
  Population Healthy Nuclei (%): 70%
  Population Hoechst High Intensity Objects (%): 20%
  Population Membrane Permeable-Phenotype (%): 17%
  Population Mitotic Cells (%): 33%
  Population Normal (%): 80%
  Population Pyknosed Nuclei (%): 4%
  Population Tubulin-Different-Phenotype (%): 21%
  Total Cell Count: 90
[11]
  Population Apoptotic (%): 92%
  Population Fragmented Nuclei (%): 33%
  Population Healthy Nuclei (%): 52%
  Population Hoechst High Intensity Objects (%): 15%
  Population Membrane Permeable-Phenotype (%): 6%
  Population Mitotic Cells (%): 7%
  Population Normal (%): 84%
  Population Pyknosed Nuclei (%): 14%
  Population Tubulin-Different-Phenotype (%): 0%
[12]
  Population Apoptotic (%): 100%
  Population Fragmented Nuclei (%): 20%
  Population Healthy Nuclei (%): 77%
  Population Hoechst High Intensity Objects (%): 11%
  Population Membrane Permeable-Phenotype (%): 9%
  Population Mitochondria Different-Phenotype (%): 0%
  Population Mitotic Cells (%): 0%
  Population Normal (%): 88%
  Population Pyknosed Nuclei (%): 1%
  Population Tubulin-Different-Phenotype (%): 2%
